Measured values from ChEMBL document CHEMBL4376862, “Synthesis and evaluation of novel chlorophyll a derivatives as potent photosensitizers for photodynamic therapy” (Eur J Med Chem, 2020).
pIC50: −log10 of the molar value. Calls of active or inactive are those of the source. The rule behind the calls is not given here.

Assays:
[1] = tested on: Mus musculus; experiment: Phototoxicity in ICR mouse assessed as ear weight at 0.45 mg/kg, iv followed by 10 mW/cm2 light irradiation for 10 mins at 5 days after drug challenge measured after 1 day of light irradiation (reference value: 12.9 +/- 1.4 mg); format: organism-based; conditions: in vivo
[2] = tested on: Mus musculus; experiment: Phototoxicity in ICR mouse assessed as ear weight at 0.45 mg/kg, iv followed by 10 mW/cm2 light irradiation for 10 mins at 1 day after drug challenge measured after 1 day of light irradiation (reference value: 12.6 +/- 1.2 mg); format: organism-based; conditions: in vivo
[3] = Octanol/water partition coefficient, logP of compound by shake flask method; format: physicochemical
Summary of the method: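 Shake-flask method: equilibrium concentrations in octanol and water measured by UV-vis absorbance; log P taken as log of octanol/water concentration ratio (mg/L).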

[4] = tested on: A549; experiment: Photodynamic antitumor activity against human A549 cells xenografted in BALB/c nude mouse assessed as necrosis leukocyte infiltration at 0.3 mg/kg, iv incubated for 24 hrs followed by laser light irradiation at 120 J/cm2 measured 24 hrs post light irradiation by H and E staining based histopathological analysis; format: functional, organism-based
Summary of the method: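 Tumors from PDT-treated A549 xenograft mice (0.3 mg/kg i.v., 650 nm laser 120 J/cm2 at 24 h) excised, fixed in 4% formaldehyde in PBS, paraffin-embedded, sectioned, H&E stained.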

[5] = Induction of ROS generation in DMF solution assessed as slope of the photodegradation rate of DPBF at 2 uM followed by irradiation measured every 10 secs by spectrophotometric analysis; format: functional
[6] = Drug localization in lysosome of human A549 cells at 1 uM after 4 hrs by lyso-tracker blue based fluorescence microscopic method; format: ADME, subcellular; conditions: a549, 4 h
Summary of the method: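 A549 cells on coverslips at 1×10^4 cells/mL exposed to […] (so in the source) photosensitizer in complete medium for 4 h, washed, fixed in 4% paraformaldehyde 20 min, then probed 30 min at 37 °C with Mito-Tracker Green, Lyso-Tracker Blue or ER-Tracker Green; fluorescence microscopy, three repeats, minimal ambient light.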

[7] = tested on: A549; experiment: Induction of ROS generation in human A549 cells assessed as increase in green fluorescence irradiated with 650 nanometer laser light preincubated for 4 hrs followed by DCFH-DA addition for 20 mins by fluorescent microscopic method relative to untreated control; format: functional, cell-based
Summary of the method: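 A549 cells given photosensitizer for 4 h, irradiated with 650 nm laser at 2 J/cm2, then DCFH-DA for 20 min; green emission at 525 nm (488 nm excitation) viewed by fluorescence microscopy; controls without light and laser without drug.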

[8] = Dark toxicity in human A549 cells assessed as reduction in cell viability incubated under dark for 24 hrs measured after 48 hrs by MTT assay; format: cell-based; conditions: read-out: TC50
Summary of the method: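 A549 cells seeded at 5×10^4 cells/100 µL per well for 24 h, treated in the dark with […] (so in the source) for 24 h; MTT added 4 h, absorbance 570 nm, 48 h later; viability as OD treated/OD control; triplicate, mean ± SD.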

[9] = tested on: A549; experiment: Phototoxicity against human A549 cells assessed as reduction in cell proliferation irradiated with 1 J/cm2 of 650 nanometer laser light preincubated for 24 hrs measured after 48 hrs by MTT assay; format: functional, cell-based; conditions: A549, light or radiation study
Summary of the method: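 A549 cells seeded 5×10^4 cells/100 µL per well, given […] for 24 h, then 650 nm semiconductor laser at 1 J/cm2 (25 mW/cm2, 40 s); MTT 4 h, absorbance 570 nm; viability vs control; triplicate, mean ± SD.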

[10] = tested on: A549; experiment: Induction of apoptosis in human A549 cells assessed as late apoptotic cell in presence of 1J/cm2 light irradiation measured after 4 hrs by annexin V-FITC and propidium iodide staining based flow cytometric analysis (reference value: 0.05%); format: functional
Summary of the method: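 After PDT at 1 J/cm2, A549 cells collected 4 h later, stained with annexin V-FITC and propidium iodide per kit instructions; flow cytometry with at least 10,000 events per sample.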

[11] = tested on: A549; experiment: Induction of apoptosis in human A549 cells assessed as early apoptotic cell incubated for 4 hrs under dark condition by annexin V-FITC and propidium iodide staining based flow cytometric analysis (reference value: 0.07%); conditions: a549, 4 h
[12] = tested on: A549; experiment: Induction of apoptosis in human A549 cells assessed as late apoptotic cell incubated for 4 hrs under dark condition by annexin V-FITC and propidium iodide staining based flow cytometric analysis (reference value: 0.05%); conditions: a549, 4 h
[13] = tested on: A549; experiment: Induction of apoptosis in human A549 cells assessed as caspase-3 activity using Ac-DEVD-pNA as substrate in presence of laser light irradiation measured upto 12 hrs; format: functional, cell-based
[14] = tested on: A549; experiment: Photodynamic antitumor activity against human A549 cells xenografted in BALB/c nude mouse assessed as increase in tumor tissue damage at 0.3 mg/kg, iv incubated for 24 hrs followed by laser light irradiation at 120 J/cm2 measured up to 14 days; format: functional, organism-based
Summary of the method: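 Male BALB/c nude mice (5–6 weeks, 14–16 g) given 2×10^6 A549 cells s.c. in 0.2 mL PBS; at 6–7 mm tumors randomized into ten groups; drug via tail vein, 650 nm diode laser 120 J/cm2 at 180 mW/cm2 24 h later; caliper volume a×b²/2, followed 14 days.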

[15] = Drug uptake in BALB/c nude mouse xenografted with A549 cells assessed as drug level in heart at 0.3 mg/kg, iv measured at 12 hrs by fluorescence assay; format: ADME, organism-based; conditions: in vivo
Summary of the method: (§1)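 A549 tumor-bearing mice dosed via tail vein (1 mg/kg in methods; 0.3 mg/kg in text) at tumors ~150–170 mm3, n = 3; whole-body imaging 0–24 h; at 6 and 12 h mice killed, heart, liver, spleen, lung, kidney, brain, tumor imaged ex vivo, excitation 420 nm, emission 650 nm.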

[16] = Drug uptake in BALB/c nude mouse xenografted with A549 cells assessed as drug level in spleen at 0.3 mg/kg, iv measured at 12 hrs by fluorescence assay; format: ADME, organism-based; conditions: in vivo; summary of the method: as §1
[17] = Drug uptake in BALB/c nude mouse xenografted with A549 cells assessed as drug level in lung at 0.3 mg/kg, iv measured at 12 hrs by fluorescence assay; format: ADME, organism-based; conditions: in vivo; summary of the method: as §1
[18] = Drug uptake in BALB/c nude mouse xenografted with A549 cells assessed as drug level in brain at 0.3 mg/kg, iv measured at 12 hrs by fluorescence assay; format: ADME, organism-based; conditions: in vivo; summary of the method: as §1
[19] = tested on: Mus musculus; experiment: Phototoxicity in ICR mouse assessed as change in skin of the backs 0.45 mg/kg, iv in presence of 10 mW/cm2 light irradiation for 10 mins upto 7 days measured after 1 day of light irradiation by H and E staining based microscopic analysis; format: organism-based; conditions: in vivo
[20] = tested on: Cavia porcellus; experiment: Phototoxicity in guinea pig assessed as change in auricles of left ear at 4.5 mg/kg, iv in presence of 10 mW/cm2 light irradiation for 10 mins measured after 1day of light irradiation by H and E staining based microscopic analysis; format: organism-based; conditions: in vivo
[21] = tested on: Cavia porcellus; experiment: Phototoxicity in guinea pig assessed as change in back skin at 4.5 mg/kg, iv in presence of 10 mW/cm2 light irradiation for 10 mins measured after 1day of light irradiation by H and E staining based microscopic analysis; format: organism-based; conditions: in vivo
[22] = tested on: A549; experiment: Cytotoxicity against human A549 cells assessed as apoptotic lesions in absence of light by fluorescence microscopic method; format: cell-based
[23] = Drug uptake in BALB/c nude mouse xenografted with A549 cells assessed as drug level in liver at 0.3 mg/kg, iv measured upto 12 hrs by fluorescence assay; format: ADME, organism-based; conditions: in vivo; summary of the method: as §1

| logP [3] | Drug uptake [6] | Drug uptake [15] | Drug uptake [16] | Drug uptake [17] | Drug uptake [18] | Compound | Activity [1] [mg] | Activity [2] [mg] | Activity [4] | K [5] [s⁻¹] | Activity [7] | CC50 at 24 h [8] [µM] | pIC50 [9] | Activity [10] [%] | Activity [11] [%] | Activity [12] [%] | Activity [13] | Activity [14] | Activity [19] | Activity [20] | also measured |
| --- | --- | --- | --- | --- | --- | --- | --- | --- | --- | --- | --- | --- | --- | --- | --- | --- | --- | --- | --- | --- | --- |
| 1.59 | Active | Not Active | Not Active | Not Active | Not Active | CCC1=C(C)c2cc3[nH]c(cc4nc(c5c6[nH]c(cc1n2)c(C)c6C(=O)C5)[C@@H](CCC(=O)NCC(=O)CCC(=O)O)[C@@H]4C)c(C)c3C(C)OCCO (stereo partly specified) | 12.9 | 13.3 | Active | 0.027 | Active | 8.88 | 6.00 | 67.73 | 4.63 | 4.7 | Active | Active | Non-Toxic | Non-Toxic | Activity [21]: Non-Toxic; Activity [22]: Non-Toxic; Drug uptake [23]: Active |
| 2.36 | Active | Not Active | Not Active | Not Active | Not Active | CCCCOC(C)c1c(C)c2cc3nc(c4c5[nH]c(cc6nc(cc1[nH]2)C(C)=C6CC)c(C)c5C(=O)C4)[C@@H](CCC(=O)NCC(=O)CCC(=O)O)[C@@H]3C (stereo partly specified) | 13.5 | 12.9 | Active | 0.0313 | Active | 2.01 | 6.64 | 83.88 | 3.16 | 4.78 | Active | Active | Non-Toxic | Non-Toxic | Activity [21]: Non-Toxic; Activity [22]: Non-Toxic; Drug uptake [23]: Active |
